Laboratory results reported in ChEMBL document CHEMBL2321729, “Identification of acidic heterocycle-substituted 1H-pyrazolo[3,4-b]pyridines as soluble guanylate cyclase stimulators” (Bioorg Med Chem Lett, 2013).
In brackets after ≈: the same amount, converted by molar mass.

Experiments:
[1] = Pseudo-thermodynamic solubility of the compound at pH 6.5; type: physicochemical; conditions: buffer, read-out: Therm_solubility
Outline: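 Pseudo-thermodynamic solubility measured at pH 6.5.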

Hepatocyte = experiment: Stability of the compound in rat liver hepatocytes; type: ADME, cell-based
Outline: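 Bioavailability (Fmax) predicted from incubation with rat liver hepatocytes.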

[2] = Stimulation of soluble guanylate cyclase activity in pre-contracted rabbit aortic rings assessed as inhibition of vasoconstriction; conditions: Oryctolagus cuniculus
Outline: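 Relaxation of rabbit aortic rings that were pre-contracted before exposure. IC50 given as the mean of three experiments.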

[3] = Oral bioavailability in Wistar rat at 0.3 mg/kg; type: ADME, organism-based; conditions: in vivo
Outline: (§1)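 Wistar rats given 0.3 mg/kg as an intravenous bolus and by oral gavage, formulated in EtOH/PEG400/H₂O; mean values. AUC_norm was calculated from the concentration–time curve after the intravenous dose. Clearance was taken as total plasma (or total blood) clearance. Mean residence time, half-life and oral bioavailability were also derived.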

[4] = Half life in Wistar rat at 0.3 mg/kg, iv and 0.3 mg/kg, po; type: ADME, organism-based; conditions: in vivo; outline: as §1
[5] = Total blood clearance in Wistar rat at 0.3 mg/kg, iv and 0.3 mg/kg, po; type: ADME, organism-based; conditions: whole blood
Outline: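 Wistar rats received 0.3 mg/kg by intravenous bolus and by oral gavage, vehicle EtOH/PEG400/H₂O. Total blood clearance was reported as the mean value from these administrations.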

Rattus norvegicus [6] = experiment: Dose normalized AUC in Wistar rat at 0.3 mg/kg, iv; type: ADME, organism-based; design: dose 0.3 mg/kg, route intravenous; conditions: in vivo; outline: as §1
Rattus norvegicus [7] = experiment: Antihypertensive activity in po dosed spontaneously hypertensive rat assessed as reduction of blood pressure measured up to 24 hrs; type: functional, organism-based
Outline: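 Oral gavage at 0 h in spontaneously hypertensive rats; controls given vehicle. Blood pressure expressed as a percentage of initial values (131–142 mmHg). Mean of 6–12 animals.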

[8] = Mean residence time in Wistar rat at 0.3 mg/kg, iv and 0.3 mg/kg, po; type: ADME, organism-based; conditions: in vivo; outline: as §1
[9] = Total plasma clearance in Wistar rat at 0.3 mg/kg, iv and 0.3 mg/kg, po; type: ADME, organism-based; outline: as §1
Liver microsomes = experiment: Stability of the compound in rat liver microsomes; type: ADME, Microsome
Outline: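 Bioavailability (Fmax) predicted from incubation with rat liver microsomes.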

Compound | solubility thermodynamic [1] | Stability (Hepatocyte) | IC50 [2] | bioavailability [3] | half-life [4] | AUC/dose (Rattus norvegicus [6]) | MRT [8] | clearance [9] | Stability (Liver microsomes) | clearance [5] | Activity (Rattus norvegicus [7])
O=c1[nH]c(-c2nn(Cc3ccccc3F)c3ncccc23)ns1 | 11 µg/mL (≈ 33.6 µM) | 90% | 520 nM |  |  |  |  |  |  |  | 
Nc1nc(-c2nn(Cc3ccccc3F)c3ncccc23)nc(N)c1N1CCOCC1 |  | 76% | 100 nM | 25% | 1.2 h | 0.32 kg·h/L |  |  |  | 75 mL/min/kg | 
Fc1ccccc1Cn1nc(-c2noc(=S)[nH]2)c2cccnc21 | 280 µg/mL (≈ 855 µM) | 69% | 1100 nM |  |  |  |  |  |  |  | 
O=c1[nH]c(-c2nn(Cc3ccccc3F)c3ncccc23)no1 | 320 µg/mL (≈ 1030 µM) | 98% | 1260 nM | 75% | 1.4 h | 2.79 kg·h/L | 1.9 h |  |  | 11.7 mL/min/kg | Dose-dependent effect
Cn1nc(-c2nn(Cc3ccccc3F)c3ncccc23)[nH]c1=O | 4 µg/mL (≈ 12.3 µM) | 74% | 870 nM |  |  |  |  |  |  |  | 
O=c1[nH]c(-c2nn(Cc3ccccc3F)c3ncccc23)nn1CC(F)(F)F |  | 91% | 610 nM |  |  |  |  |  |  |  | 

Continued by falling IC50 [2], values first:

solubility thermodynamic [1] | Stability (Hepatocyte) | IC50 [2] | bioavailability [3] | half-life [4] | AUC/dose (Rattus norvegicus [6]) | MRT [8] | clearance [9] | Stability (Liver microsomes) | Compound | clearance [5] | Activity (Rattus norvegicus [7])
150 µg/mL (≈ 508 µM) | 100% | 8600 nM | 94% | 2.4 h | 3.63 kg·h/L |  | 4.67 mL/min/kg |  | Fc1ccccc1Cn1nc(-c2nnn[nH]2)c2cccnc21 |  | 
16 µg/mL (≈ 51.6 µM) | 59% | 3100 nM |  |  |  |  |  |  | O=c1[nH]nc(-c2nn(Cc3ccccc3F)c3ncccc23)[nH]1 |  | 
 | 69% | 730 nM |  |  |  |  |  |  | CCn1nc(-c2nn(Cc3ccccc3F)c3ncccc23)[nH]c1=O |  | 
10 µg/mL (≈ 32.1 µM) |  | 610 nM |  |  |  |  |  | 59% | O=c1[nH]nc(-c2nn(Cc3ccccc3F)c3ncccc23)o1 |  | 
